Test system: not listed separately
Assay: Cytotoxicity against rat RBL2H3 cells by MTT assay
Assay type: cell-based
Parameters: concentration or dose not given beside the values
Details: rbl-2h3
Outline: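 RBL2H3 cells (α-MEM) or PC12 cells (D-MEM), both with 10% FBS, treated at a single dose in 0.1% DMSO; 0.1% DMSO control; 37 °C, 5% CO2. MTT (5 mg/mL) added 4 h before the end, then SDS/DMF lysis buffer (pH 7.2) for 6 h; absorbance read at 570 nm. Cytotoxicity % calculated from background-corrected OD versus control.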
`CCOC(=O)CNC(=O)[C@]12CC[C@@H](C)[C@H](C)[C@H]1C1=CC[C@@H]3[C@@]4(C)Cc5cnn(-c6ccc(F)cc6)c5C(C)(C)[C@@H]4CC[C@@]3(C)[C@]1(C)CC2` showed an Activity of 15.8%. Work on `COC(=O)C(Cc1ccccc1)NC(=O)[C@]12CC[C@@H](C)[C@H](C)[C@H]1C1=CC[C@@H]3[C@@]4(C)Cc5cncnc5C(C)(C)[C@@H]4CC[C@@]3(C)[C@]1(C)CC2` (stereo partly specified) yielded an Activity of 2.6%. In the case of `CCOC(=O)CNC(=O)[C@]12CC[C@@H](C)[C@H](C)[C@H]1C1=CC[C@@H]3[C@@]4(C)Cc5c([nH]c6ccc(Cl)cc56)C(C)(C)[C@@H]4CC[C@@]3(C)[C@]1(C)CC2`, the Activity is reported as 14.7%. In the case of `C[C@H]1[C@H](C)CC[C@]2(C(=O)O)CC[C@]3(C)C(=CC[C@@H]4[C@@]5(C)Cc6cnoc6C(C)(C)[C@@H]5CC[C@]43C)[C@H]12`, the Activity is reported as 2.1%. In the case of `CCOC(=O)CNC(=O)[C@]12CC[C@@H](C)[C@H](C)[C@H]1C1=CC[C@@H]3[C@@]4(C)CCC(=O)C(C)(C)[C@@H]4CC[C@@]3(C)[C@]1(C)CC2`, the Activity is reported as 1.7%. `C[C@H]1[C@H](C)CC[C@]2(C(=O)O)CC[C@]3(C)C(=CC[C@@H]4[C@@]5(C)Cc6cncnc6C(C)(C)[C@@H]5CC[C@]43C)[C@H]12` showed an Activity of 4.3%. Work on `COC(=O)C(CC(C)C)NC(=O)[C@]12CC[C@@H](C)[C@H](C)[C@H]1C1=CC[C@@H]3[C@@]4(C)Cc5cn[nH]c5C(C)(C)[C@@H]4CC[C@@]3(C)[C@]1(C)CC2` (stereo partly specified) yielded an Activity of 0.9%. With `COC(=O)C(CC(C)C)NC(=O)[C@]12CC[C@@H](C)[C@H](C)[C@H]1C1=CC[C@@H]3[C@@]4(C)Cc5cnn(-c6ccc(F)cc6)c5C(C)(C)[C@@H]4CC[C@@]3(C)[C@]1(C)CC2` (stereo partly specified) the Activity was 1%. Work on `CCOC(=O)CNC(=O)[C@]12CC[C@@H](C)[C@H](C)[C@H]1C1=CC[C@@H]3[C@@]4(C)Cc5nc6cc(Cl)c(Cl)cc6nc5C(C)(C)[C@@H]4CC[C@@]3(C)[C@]1(C)CC2` yielded an Activity of 2%. With `C[C@H]1[C@H](C)CC[C@]2(C(=O)NCCCN3CCOCC3)CC[C@]3(C)C(=CC[C@@H]4[C@@]5(C)Cc6nc7ccccc7nc6C(C)(C)[C@@H]5CC[C@]43C)[C@H]12` the Activity was 31.3%. Work on `COC(=O)C(Cc1ccccc1)NC(=O)[C@]12CC[C@@H](C)[C@H](C)[C@H]1C1=CC[C@@H]3[C@@]4(C)C=C(C#N)C(=O)C(C)(C)[C@@H]4CC[C@@]3(C)[C@]1(C)CC2` (stereo partly specified) yielded an Activity of 5.4%. In the case of `COC(=O)C(Cc1ccccc1)NC(=O)[C@]12CC[C@@H](C)[C@H](C)[C@H]1C1=CC[C@@H]3[C@@]4(C)Cc5cnn(-c6ccc(F)cc6)c5C(C)(C)[C@@H]4CC[C@@]3(C)[C@]1(C)CC2` (stereo partly specified), the Activity is reported as 2%. `C[C@H]1[C@H](C)CC[C@]2(C(=O)O)CC[C@]3(C)C(=CC[C@@H]4[C@@]5(C)Cc6cnn(-c7ccccc7)c6C(C)(C)[C@@H]5CC[C@]43C)[C@H]12` gave an Activity of 2.4%. For `COC(=O)C(CC(C)C)NC(=O)[C@]12CC[C@@H](C)[C@H](C)[C@H]1C1=CC[C@@H]3[C@@]4(C)Cc5c([nH]c6ccc(Br)cc56)C(C)(C)[C@@H]4CC[C@@]3(C)[C@]1(C)CC2` (stereo partly specified), the Activity was 3%. Molecule `COC(=O)C(Cc1ccccc1)NC(=O)[C@]12CC[C@@H](C)[C@H](C)[C@H]1C1=CC[C@@H]3[C@@]4(C)Cc5cn[nH]c5C(C)(C)[C@@H]4CC[C@@]3(C)[C@]1(C)CC2` (stereo partly specified) has an Activity of 1.9%. With `CSCC[C@@H](NC(=O)[C@]12CC[C@@H](C)[C@H](C)[C@H]1C1=CC[C@@H]3[C@@]4(C)Cc5nc6ccccc6nc5C(C)(C)[C@@H]4CC[C@@]3(C)[C@]1(C)CC2)C(=O)O` the Activity was 6.2%. With `COC(=O)C(Cc1ccccc1)NC(=O)[C@]12CC[C@@H](C)[C@H](C)[C@H]1C1=CC[C@@H]3[C@@]4(C)Cc5nc6cc(Cl)c(Cl)cc6nc5C(C)(C)[C@@H]4CC[C@@]3(C)[C@]1(C)CC2` (stereo partly specified) the Activity was 7.7%. For `CCOC(=O)CNC(=O)[C@]12CC[C@@H](C)[C@H](C)[C@H]1C1=CC[C@@H]3[C@@]4(C)CC[C@H](OC(C)=O)C(C)(C)[C@@H]4CC[C@@]3(C)[C@]1(C)CC2`, the Activity was 1.6%. `C[C@H]1[C@H](C)CC[C@]2(C(=O)O)CC[C@]3(C)C(=CC[C@@H]4[C@@]5(C)Cc6c([nH]c7ccc(Cl)cc67)C(C)(C)[C@@H]5CC[C@]43C)[C@H]12` showed an Activity of 2.9%. Molecule `C[C@H]1[C@H](C)CC[C@]2(C(=O)O)CC[C@]3(C)C(=CC[C@@H]4[C@@]5(C)Cc6cn[nH]c6C(C)(C)[C@@H]5CC[C@]43C)[C@H]12` has an Activity of 0.1%. With `COC(=O)C(CC(C)C)NC(=O)[C@]12CC[C@@H](C)[C@H](C)[C@H]1C1=CC[C@@H]3[C@@]4(C)C=C(C#N)C(=O)C(C)(C)[C@@H]4CC[C@@]3(C)[C@]1(C)CC2` (stereo partly specified) the Activity was 58.1%. With `COC(=O)C(CC(C)C)NC(=O)[C@]12CC[C@@H](C)[C@H](C)[C@H]1C1=CC[C@@H]3[C@@]4(C)Cc5cnoc5C(C)(C)[C@@H]4CC[C@@]3(C)[C@]1(C)CC2` (stereo partly specified) the Activity was 17.7%. With `CCOC(=O)CNC(=O)[C@]12CC[C@@H](C)[C@H](C)[C@H]1C1=CC[C@@H]3[C@@]4(C)Cc5cncnc5C(C)(C)[C@@H]4CC[C@@]3(C)[C@]1(C)CC2` the Activity was 1.9%. Work on `C[C@H]1[C@H](C)CC[C@]2(C(=O)O)CC[C@]3(C)C(=CC[C@@H]4[C@@]5(C)Cc6nc7cc(Cl)c(Cl)cc7nc6C(C)(C)[C@@H]5CC[C@]43C)[C@H]12` yielded an Activity of 2.2%. `C[C@H]1[C@H](C)CC[C@]2(C(=O)O)CC[C@]3(C)C(=CC[C@@H]4[C@@]5(C)CC[C@H](O)C(C)(C)[C@@H]5CC[C@]43C)[C@H]12` [URSOLIC ACID] showed an Activity of 10%. With `COC(=O)C(Cc1ccccc1)NC(=O)[C@]12CC[C@@H](C)[C@H](C)[C@H]1C1=CC[C@@H]3[C@@]4(C)Cc5nc6ccccc6nc5C(C)(C)[C@@H]4CC[C@@]3(C)[C@]1(C)CC2` (stereo partly specified) the Activity was 12.4%. For `C[C@H]1[C@H](C)CC[C@]2(C(=O)O)CC[C@]3(C)C(=CC[C@@H]4[C@@]5(C)Cc6cnn(-c7ccc(F)cc7)c6C(C)(C)[C@@H]5CC[C@]43C)[C@H]12`, the Activity was 1.5%. Work on `CCOC(=O)CNC(=O)[C@]12CC[C@@H](C)[C@H](C)[C@H]1C1=CC[C@@H]3[C@@]4(C)Cc5cnoc5C(C)(C)[C@@H]4CC[C@@]3(C)[C@]1(C)CC2` yielded an Activity of 11.1%. `C[C@H]1[C@H](C)CC[C@]2(C(=O)NCCC3CCN(Cc4ccccc4)CC3)CC[C@]3(C)C(=CC[C@@H]4[C@@]5(C)Cc6nc7ccccc7nc6C(C)(C)[C@@H]5CC[C@]43C)[C@H]12` gave an Activity of 59.5%. In the case of `C[C@H]1[C@H](C)CC[C@]2(C(=O)O)CC[C@]3(C)C(=CC[C@@H]4[C@@]5(C)C=C(C#N)C(=O)C(C)(C)[C@@H]5CC[C@]43C)[C@H]12`, the Activity is reported as 4.3%. `C[C@H]1[C@H](C)CC[C@]2(C(=O)NCCN3CCCCC3)CC[C@]3(C)C(=CC[C@@H]4[C@@]5(C)Cc6nc7ccccc7nc6C(C)(C)[C@@H]5CC[C@]43C)[C@H]12` gave an Activity of 52.1%. `COC(=O)C(CC(C)C)NC(=O)[C@]12CC[C@@H](C)[C@H](C)[C@H]1C1=CC[C@@H]3[C@@]4(C)CC[C@H](OC(C)=O)C(C)(C)[C@@H]4CC[C@@]3(C)[C@]1(C)CC2` (stereo partly specified) showed an Activity of 6.6%. For `COC(=O)C(Cc1ccccc1)NC(=O)[C@]12CC[C@@H](C)[C@H](C)[C@H]1C1=CC[C@@H]3[C@@]4(C)Cc5c([nH]c6ccc(Br)cc56)C(C)(C)[C@@H]4CC[C@@]3(C)[C@]1(C)CC2` (stereo partly specified), the Activity was 16%. With `CCOC(=O)CNC(=O)[C@]12CC[C@@H](C)[C@H](C)[C@H]1C1=CC[C@@H]3[C@@]4(C)Cc5cnn(-c6ccccc6)c5C(C)(C)[C@@H]4CC[C@@]3(C)[C@]1(C)CC2` the Activity was 1.2%. Molecule `C[C@H]1[C@H](C)CC[C@]2(C(=O)O)CC[C@]3(C)C(=CC[C@@H]4[C@@]5(C)Cc6nc7ccccc7nc6C(C)(C)[C@@H]5CC[C@]43C)[C@H]12` has an Activity of 3.5%.

Target: T1, Tryptophan 5-hydroxylase 1 (Rattus norvegicus, UniProt P09810)
T1 sequence (P09810 whole entry): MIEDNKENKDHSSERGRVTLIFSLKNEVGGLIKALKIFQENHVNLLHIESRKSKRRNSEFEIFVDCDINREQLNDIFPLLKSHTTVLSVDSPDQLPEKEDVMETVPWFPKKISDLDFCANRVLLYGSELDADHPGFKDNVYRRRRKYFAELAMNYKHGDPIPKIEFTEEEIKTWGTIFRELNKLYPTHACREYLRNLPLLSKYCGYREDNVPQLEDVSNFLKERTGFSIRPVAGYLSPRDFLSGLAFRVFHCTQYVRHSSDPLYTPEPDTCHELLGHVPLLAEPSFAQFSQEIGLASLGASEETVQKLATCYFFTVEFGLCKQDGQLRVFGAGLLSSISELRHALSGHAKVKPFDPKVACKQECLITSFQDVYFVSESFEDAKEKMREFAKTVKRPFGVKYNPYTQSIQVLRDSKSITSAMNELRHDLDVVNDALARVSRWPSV
Details: not given
Work on `Nc1nc(OC(c2ccc(-c3cccc(F)c3)cc2)C(F)(F)F)cc(-c2ccc(C[C@H](N)C(=O)O)cc2)n1` (stereo partly specified) yielded an IC50 of 400 nM.
